Screening results from PubChem.
Hits are enriched below; roughly 1.9% of the tested compounds scored in any of these assays.
PLC-gamma1 inh = blocks human PLC-gamma1 enzyme activity | P19174 | purified PLC-gamma1, fluorogenic substrate, fluorescence | inhibition, % at 12.2 µM | actives 0.84% (n = 370,000) | AID 720700; in the data active = inhibition above about 9.5%
TbMetRS inhib = blocks T. brucei methionyl-tRNA synthetase activity | AID 624268 | purified T. brucei MetRS, ATP depletion, Kinase-Glo luminescence | inhibition, % at 11.9 µM | actives 0.4% (n = 360,000);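 active = inhibition above a per-plate cutoff of the control wells' mean inhibition plus 3 SD, cut at about 5.5% in these data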;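 also: 0% = DMSO wells median and 100% = median of wells with control inhibitor compound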
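Test system: purified T. brucei MetRS enzyme. Also added: ATP, methionine and E. coli bulk tRNA substrates. Compound: 11.9 µM single point. Schedule: 15 min enzyme-compound preincubation, 2 h reaction, 10 min detection, 25 °C. Signal: luciferase luminescence of residual ATP, Kinase-Glo. Evaluation: percent inhibition versus plate control medians. Controls: DMSO wells, low control.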
sPLA2-III inh = Blocks human group III sPLA2 activity; Q9NZ20; QFRET BODIPY PC-A2 liposome hydrolysis, fluorescence; inhibition, % at 12.2 µM; actives 0.56% (n = 370,000); AID 743126;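 active = inhibition above mean plus 3 SD of compounds lying within the high and low control bounds, cut at about 19% in these data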;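 also: 0% = median of test compound wells and 100% = no enzyme DMSO wells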
Target sequence (Q9NZ20 whole entry, looked up): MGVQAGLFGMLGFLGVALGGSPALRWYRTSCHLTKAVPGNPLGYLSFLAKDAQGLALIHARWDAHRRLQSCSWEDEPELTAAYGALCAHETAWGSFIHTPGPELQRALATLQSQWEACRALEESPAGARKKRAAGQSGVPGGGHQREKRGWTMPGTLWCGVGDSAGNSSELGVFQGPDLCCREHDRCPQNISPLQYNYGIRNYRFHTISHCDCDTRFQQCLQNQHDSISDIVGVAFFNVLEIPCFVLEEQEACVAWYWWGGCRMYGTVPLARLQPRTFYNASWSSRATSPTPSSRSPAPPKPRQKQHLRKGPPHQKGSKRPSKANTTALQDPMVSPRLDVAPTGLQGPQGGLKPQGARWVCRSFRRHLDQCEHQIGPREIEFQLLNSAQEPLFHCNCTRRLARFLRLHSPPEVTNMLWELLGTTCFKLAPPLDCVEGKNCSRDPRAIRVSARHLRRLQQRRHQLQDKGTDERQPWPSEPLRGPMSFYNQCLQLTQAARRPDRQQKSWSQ
PLCb3 inh = blocks human PLC-beta3 enzyme activity; Purified PLC-beta3, fluorogenic substrate, fluorescence; inhibition, % at 12.2 µM; actives 0.18% (n = 370,000); AID 720704; in the data active = inhibition above about 11%;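 also: 0% = median of compound wells on plate and 100% = full blocker control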
TbMetRS confirm = Trypanosoma brucei MetRS inhibition confirmed. shares compounds with TbMetRS inhib. T. brucei MetRS enzyme, luminescence (ATP depletion). inhibition, % at 11.9 µM. actives 93% (n = 1,400); in the data active = inhibition above about 7%
Jurkat cytotox = Jurkat T cell cytotoxicity for MetRS hits. actives 12% (n = 1,400). Jurkat cells viability, ATP luminescence. inhibition, % at 8.3 µM. shares compounds with TbMetRS inhib. AID 624413; in the data active = inhibition above about 15%;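 also: 0% = vehicle and 100% = reference inhibitor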
Tb MetRS inh FP = T. brucei MetRS inhibition, orthogonal assay | shares compounds with TbMetRS inhib | inhibition, % at 11.9 µM | AID 651607 | purified T. brucei MetRS, fluorescence polarization | actives 44% (n = 1,400); in the data active = inhibition above about 17%;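 also: 0% = vehicle wells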
The depositor's hits bear a star; x = no result given.

SMILES	PLC-gamma1 inh	TbMetRS inhib	sPLA2-III inh	PLCb3 inh	TbMetRS confirm	Jurkat cytotox	Tb MetRS inh FP
CCO[C@H]1OC(C(=O)NCc2nc3ccccc3[nH]2)=C[C@@H](C2CCCCC2)[C@@H]1CCCO	2.0	3.7	-28.7	4.4	x	x	x
Cc1nc2ccc(C(=O)N3CCN(C(=O)C(Cl)Cl)CC3)cc2n1C1CCCC1	-0.5	x	10.9	-0.4	x	x	x
O=C(NC1CCCCC1)c1ccc(-n2cncn2)c([N+](=O)[O-])c1	-0.5	23.8*	-1.0	-0.9	50.9*	7.7	28.4*
FC(F)(F)c1cccc(CNC(=S)Nc2ccccc2)c1	4.1	15.3*	7.8	7.4	29.4*	0.8	9.4
O=C(CCCOc1ccc(Cl)cc1Cl)NCCc1nnc2ccccn12	2.7	7.8*	2.6	-2.9	18.8*	-0.2	12.5
Cc1c(NC(=O)C2CCCN(S(=O)(=O)c3ccccc3[N+](=O)[O-])C2)c(=O)n(-c2ccccc2)n1C (stereo not given)	3.5	x	3.9	3.2	x	x	x
Cc1[nH]c2ccccc2c1C(=O)C(=O)N1CCN(C(=O)c2ccco2)CC1	2.0	6.4*	-4.7	-1.9	10.6*	8.8	1.7
Cc1ccc2nc(SCC(=O)NC3CCS(=O)(=O)C3)[nH]c2c1 (stereo not given)	7.1	9.7*	-1.5	-0.7	36.8*	-9.3	13.9
Cc1ccc2nc(SC(C)C(=O)NCc3ccc4c(c3)OCO4)[nH]c2c1 (stereo not given)	0.1	13.2*	-11.5	-1.9	35.2*	2.1	14.5
O=C(NCCc1ccc(Cl)cc1)Nc1ccc(F)cc1	-2.4	17.6*	-0.6	-0.4	30.1*	-2.7	12.3
O=C(Nc1ccccc1)C1=C[C@H](c2ccccc2)C[C@H](OCCCCO)O1	1.4	-0.3	-4.8	-6.1	x	x	x
CC(=O)Nc1ccc(/C=N/OCC(=O)Nc2ccc(C)cc2)cc1	1.3	0.0	9.6	-2.2	x	x	x
O=C(COc1ccc([N+](=O)[O-])cc1)NCCc1nc2ccccc2[nH]1	5.9	6.9*	1.3	-0.5	12.3*	4.8	10.8
CN1CCN(C2CN(Cc3cn(Cc4ccc(C(F)(F)F)cc4)nn3)S(=O)(=O)C2)CC1 (stereo not given)	-1.7	-1.1	16.2	-0.6	x	x	x
CCCCCCCCNc1ncnc2ccccc12	x	11.1*	x	x	24.7*	46.0*	7.8
Clc1ccc(OCCSCc2nc3ccccc3[nH]2)cc1	-7.0	57.7*	-11.6	-9.2	73.1*	5.5	48.2*
CN(CC(=O)Nc1ccc(Cl)c(C(F)(F)F)c1)C(=O)/C=C/c1ccco1	2.7	29.5*	-6.1	-1.2	37.8*	0.6	21.0*
O=C(COc1ccc2ccccc2c1)Nc1nc2ccccc2[nH]1	-1.8	9.1*	15.3	-3.6	12.5*	2.1	5.4
O=C(Cn1c(NCCO)nc2ccccc21)Nc1cccc(S(=O)(=O)N2CCCC2)c1	-2.0	11.2*	-13.9	-0.5	47.8*	3.8	16.0
COc1ccc(CNc2cc([N+](=O)[O-])ccc2OC)cc1	0.4	0.0	1.7	-3.7	x	x	x
Cc1cc(C(=O)OCCCN(C)C2CN(Cc3cn(Cc4ccccc4C(F)(F)F)nn3)S(=O)(=O)C2)no1 (stereo not given)	1.9	x	6.3	2.0	x	x	x
COc1ccc(CNC(=O)CSc2nc3ccc(C)cc3[nH]2)cc1	3.0	28.5*	-3.7	-1.8	48.3*	-1.7	20.8*
Cc1cccc(NC(=O)NCC(c2ccc(F)cc2)N2CCN(C)CC2)c1 (stereo not given)	3.9	0.6	-3.9	-6.0	x	x	x
COc1ccc(NC(=O)CC2C(=O)N(c3ccc(OC)cc3)C(=O)N2CCc2cccs2)cc1 (stereo not given)	2.1	10.9*	-20.6	0.3	20.5*	0.3	15.0
Clc1ccc(SCc2nc3ccccc3[nH]2)cc1	-7.1	16.8*	-1.8	-8.7	30.4*	7.7	13.3
SMILES	PLC-gamma1 inh	TbMetRS inhib	sPLA2-III inh	PLCb3 inh	TbMetRS confirm	Jurkat cytotox	Tb MetRS inh FP
O=C(CCS(=O)(=O)c1ccccc1)Nc1ccc(F)cc1F	-1.8	x	4.0	2.1	x	x	x
CCOC(=O)C1CCCN(C(=O)c2cccc(S(=O)(=O)N(C)c3ccc(OC)cc3)c2)C1 (stereo not given)	0.7	-0.2	-4.1	-4.3	x	x	x
NS(=O)(=O)c1ccc(NC(=S)NCc2cccc(Cl)c2)cc1	-0.2	16.9*	-35.2	1.3	36.1*	29.1*	12.5
COc1cccc(/C(O)=C/c2nc3ccc(C(=O)NCCc4ccc(Cl)cc4)cc3[nH]c2=O)c1	-13.6	-0.8	-2.3	-16.4	x	x	x
COc1ccc2c(c1)CCC(C)N2C(=O)C(=O)c1c[nH]c2ccccc12 (stereo not given)	5.3	11.5*	-15.3	-2.2	17.5*	14.6	9.7
CCCCNC(=O)C[C@H]1C[C@@]2(C(=O)OC)C(=C[C@H](C(C)(C)C)O[C@@H]2C)N(Cc2cccc3ccccc23)C1=O	4.2	x	-10.1	6.7	x	x	x
CN(CC(=O)Nc1ccc(Cl)c(C(F)(F)F)c1)C(=O)/C=C/c1cccs1	0.2	20.6*	-10.0	-5.0	70.3*	4.7	41.1*
N#CC(C#N)=NNc1ccc2cn[nH]c2c1	0.8	9.9*	0.1	-1.9	23.7*	30.5*	54.0*
CN1CCCN(C(=O)/C=C/c2ccc(Cl)cc2Cl)CC1	2.3	8.0*	-4.8	1.5	17.0*	-6.2	1.5
COc1cccc(CNc2ccc([N+](=O)[O-])cc2Cl)c1O	0.3	16.9*	-49.5	-0.9	17.5*	7.0	13.0
Cc1[nH]c2ccccc2c1/C=N/Nc1nc2ccccc2[nH]1	-20.6	8.3*	-11.8	-44.3	29.4*	8.6	29.9*
COC(=O)[C@]12C[C@H](CC(=O)N3CCN(C(=O)c4ccco4)CC3)C(=O)N(Cc3ccc4c(c3)OCO4)C1=C[C@H](C(C)C)O[C@@H]2C1CC1	-0.6	x	-6.7	-1.1	x	x	x
O=C(CSc1nc2ccccc2[nH]1)NC1CCS(=O)(=O)C1 (stereo not given)	1.6	9.3*	2.0	-1.0	17.6*	5.6	-2.6
O=C(C(=O)N1CCN(C(=O)c2ccco2)CC1)c1c[nH]c2ccccc12	4.4	5.8*	-1.5	1.4	12.0*	-0.2	5.3
CCOC(=O)N[C@@H](Cc1cccnc1)C(=O)N1CCC[C@H]1C(=O)NCCc1ccccc1Cl	5.0	x	3.8	4.5	x	x	x
CCCCC(=O)NNC(=O)c1c(O)c2ccccc2[nH]c1=O	2.7	-0.8	6.9	-2.5	x	x	x
Cc1ccc2c(c1)NC(=O)C(CC(=O)NCCCN1CCCCC1)O2 (stereo not given)	-0.9	0.3	-0.9	-0.6	x	x	x
COc1ccc(S(=O)(=O)NNC(=O)c2cc3cc4ccccc4nc3s2)cc1	-12.0	5.8*	-43.8	-10.8	14.1*	-3.3	14.3
NS(=O)(=O)c1ccc(NC(=S)NCc2ccccc2)cc1	-0.6	0.4	4.7	-0.7	x	x	x
